Reference: ChEMBL document CHEMBL3763093, “The molecular structure of thio-ether fatty acids influences PPAR-dependent regulation of lipid metabolism” (Bioorg Med Chem, 2016)
Active and inactive are the calls of the source. The calls are words filed in the database; no cut-off is given here.

Columns and labels:
[1] = Effect on fatty acid composition in human myotubes assessed as intracellular PUFA n-6 level at 30 uM after 96 hrs (Rvb= 11.46%); type: functional
Method in brief: (§1)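 Differentiated human myotubes (7 days) treated 96 h with 10 or 30 μM compound or DMSO 0.1% (two controls). Cells washed, harvested, lipids extracted and methylated (methanol, sulfuric acid, 90 °C, 1 h); FA methyl esters quantified by GC with C21:0 internal standard, peaks confirmed by standards and GC/MS; values as mol % of intracellular fatty acids.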

[2] = Effect on total fatty acid level in human myotubes assessed as per mg of protein at 10 to 30 uM; type: ADME
[3] = Effect on fatty acid composition in human myotubes assessed as change in intracellular MUFA level at 30 uM after 96 hrs relative to DMSO control; type: functional; method in brief: as §1
[4] = Effect on fatty acid composition in human myotubes assessed as intracellular dTTA level at 10 uM after 96 hrs; type: functional; method in brief: as §1
[5] = Effect on fatty acid composition in human myotubes assessed as change in intracellular MUFA level at 10 uM after 96 hrs relative to DMSO control; type: functional; method in brief: as §1
[6] = Effect on fatty acid composition in human myotubes assessed as intracellular TTA level at 10 uM after 96 hrs; type: functional; method in brief: as §1
[7] = Effect on fatty acid composition in human myotubes assessed as intracellular dTTA level at 30 uM after 96 hrs; type: functional; method in brief: as §1
[8] = Effect on fatty acid composition in human myotubes assessed as intracellular PUFA n-3 level at 10 uM after 96 hrs (Rvb= 5.16%); type: functional; method in brief: as §1
[9] = Effect on fatty acid composition in human myotubes assessed as intracellular PUFA n-6 level at 10 uM after 96 hrs (Rvb= 11.46%); type: functional; method in brief: as §1
[10] = Effect on fatty acid composition in human myotubes assessed as intracellular PUFA n-3 level at 30 uM after 96 hrs (Rvb= 5.16%); type: functional; method in brief: as §1
[11] = target: T1, Peroxisome proliferator-activated receptor (Homo sapiens) (UniProt P37231+Q07869+Q03181); assay: Agonist activity at PPAR in human myotubes assessed as CD36 mRNA expression at 30 uM after 96 hrs by qPCR analysis relative to control
Method in brief: (§2)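 Myotubes from satellite cells of abdominal muscle biopsies of healthy donors, differentiated 7 days, then exposed 96 h to test lipids (30 μM) vs DMSO 0.1%. Total RNA isolated (RIN ≥7), reverse transcribed, real-time PCR with gene-specific primers; expression expressed relative to DMSO control.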

[12] = Effect on fatty acid composition in human myotubes assessed as intracellular MUFA level at 30 uM after 96 hrs (Rvb= 49.95%); type: functional; method in brief: as §1
[13] = target: T1, Peroxisome proliferator-activated receptor (Homo sapiens); assay: Agonist activity at PPAR in human myotubes assessed as FABP3 mRNA expression at 30 uM after 96 hrs by qPCR analysis relative to control; method in brief: as §2
[14] = target: T1, Peroxisome proliferator-activated receptor (Homo sapiens); assay: Agonist activity at PPAR in human myotubes assessed as ANGPTL4 mRNA expression at 30 uM after 96 hrs by qPCR analysis relative to control; method in brief: as §2
[15] = Effect on fatty acid composition in human myotubes assessed as intracellular PUFA n-9 level at 30 uM after 96 hrs (Rvb= 1.89%); type: functional; method in brief: as §1
[16] = Effect on fatty acid composition in human myotubes assessed as change in intracellular SFA level at 10 uM after 96 hrs relative to DMSO control; type: functional; method in brief: as §1
[17] = Effect on fatty acid composition in human myotubes assessed as intracellular SFA level at 30 uM after 96 hrs (Rvb= 31.41%); type: functional; method in brief: as §1
[18] = Effect on fatty acid composition in human myotubes assessed as intracellular PUFA n-9 level at 10 uM after 96 hrs (Rvb= 1.89%); type: functional; method in brief: as §1
[19] = Effect on fatty acid composition in human myotubes assessed as intracellular SFA level at 10 uM after 96 hrs (Rvb= 31.41%); type: functional; method in brief: as §1
[20] = Effect on fatty acid composition in human myotubes assessed as intracellular TTA level at 30 uM after 96 hrs; type: functional; method in brief: as §1
Homo sapiens [21] = organism: Homo sapiens; assay: Effect on intracellular [14C]oleic acid uptake in human myotubes at 10 to 30 uM preincubated for 96 hrs followed by substrate addition incubated for 4 hrs by liquid scintillation analysis; type: functional, cell-based
Method in brief: (§3)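 Myotubes differentiated 7 days were pretreated 96 h with 10 or 30 μM compound, 10 nM GW501516 or DMSO 0.1%, then given [1-14C]oleic acid (0.5 μCi/mL, 100 μM) in DPBS with HEPES 10 mM and L-carnitine 1 mM, 4 h at 37 °C. Trapped CO2 and cell-associated label counted by scintillation; uptake = CO2 + CA; Bradford protein; % of DMSO basal; n = 8–15.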

[22] = Effect on protein level in human myotubes at 10 to 30 uM; type: ADME
[23] = target: T1, Peroxisome proliferator-activated receptor (Homo sapiens); assay: Agonist activity at PPAR in human myotubes assessed as CPT1A mRNA expression at 30 uM after 96 hrs by qPCR analysis relative to control; method in brief: as §2
[24] = Effect on fatty acid composition in human myotubes assessed as intracellular MUFA level at 10 uM after 96 hrs (Rvb= 49.95%); type: functional; method in brief: as §1
[25] = Effect on fatty acid composition in human myotubes assessed as change in intracellular SFA level at 30 uM after 96 hrs relative to DMSO control; type: functional; method in brief: as §1
[26] = Effect on fatty acid composition in human myotubes assessed as intracellular PUFA n-6 level at 10 uM after 96 hrs (Rvb= 13.41%); type: functional; method in brief: as §1
[27] = Effect on fatty acid composition in human myotubes assessed as intracellular MUFA level at 30 uM after 96 hrs (Rvb= 41.04%); type: functional; method in brief: as §1
[28] = Effect on fatty acid composition in human myotubes assessed as intracellular PUFA n-9 level at 10 uM after 96 hrs (Rvb= 1.78%); type: functional; method in brief: as §1
[29] = Effect on fatty acid composition in human myotubes assessed as intracellular PUFA n-3 level at 10 uM after 96 hrs (Rvb= 7.47%); type: functional; method in brief: as §1
[30] = Effect on fatty acid composition in human myotubes assessed as intracellular SFA level at 30 uM after 96 hrs (Rvb= 36.16%); type: functional; method in brief: as §1
[31] = Effect on fatty acid composition in human myotubes assessed as intracellular PUFA n-3 level at 30 uM after 96 hrs (Rvb= […]); type: functional; method in brief: as §1
[32] = Effect on fatty acid composition in human myotubes assessed as intracellular MUFA level at 10 uM after 96 hrs (Rvb= 41.04%); type: functional; method in brief: as §1
[33] = Effect on fatty acid composition in human myotubes assessed as intracellular PUFA n-9 level at 30 uM after 96 hrs (Rvb= 1.78%); type: functional; method in brief: as §1
[34] = Effect on fatty acid composition in human myotubes assessed as intracellular PUFA n-6 level at 30 uM after 96 hrs (Rvb= 13.41%); type: functional; method in brief: as §1
[35] = Effect on fatty acid composition in human myotubes assessed as intracellular SFA level at 10 uM after 96 hrs (Rvb= 36.16%); type: functional; method in brief: as §1
Homo sapiens [36] = organism: Homo sapiens; assay: Induction of fatty acid oxidation in human myotubes using [14C]oleic acid as substrate preincubated for 96 hrs followed by substrate addition incubated for 4 hrs by liquid scintillation analysis; type: functional; method in brief: as §3
[37] = Effect on fatty acid composition in human myotubes assessed as intracellular tTTA level at 30 uM after 96 hrs; type: functional; method in brief: as §1
[38] = Effect on fatty acid composition in human myotubes assessed as intracellular tTTA level at 10 uM after 96 hrs; type: functional; method in brief: as §1

Structure (SMILES)	Activity [2]	Activity [3]	Activity [4]	Activity [5]	Activity [6]	Activity [7]	Activity [11]	Activity [13]	Activity [16]	Activity [20]	Activity (Homo sapiens [21])	Activity [22]	Activity [25]	Activity [26]	Activity [27]	Activity [28]	Activity [29]	Activity [30]	Activity [31]	Activity [32]	other results
CCCCCC/C=C\CCCCCCSCC(=O)OC[C@H](COP(=O)([O-])OCC[N+](C)(C)C)OC(=O)CSCCCCCC/C=C\CCCCCC	Non-toxic	-13.1%	1.87 mol%	-3.6%	0.01 mol%	6.08 mol%	Active	Active	2.7%	0.4 mol%	inactive	Non-toxic	4.5%	–	–	–	–	–	–	–	Activity [1]: 11.45 mol%; Activity [8]: 4.74 mol%; Activity [9]: 11.29 mol%; Activity [10]: 4.63 mol%; Activity [12]: 43.41 mol%; Activity [14]: Active; Activity [15]: 1.42 mol%; Activity [17]: 32.82 mol%; Activity [18]: 1.53 mol%; Activity [19]: 32.26 mol%; Activity [23]: Active; Activity [24]: 48.17 mol%
CCCCCCCCCCCCCCSCC(=O)OC[C@H](COP(=O)([O-])OCC[N+](C)(C)C)OC(=O)CSCCCCCCCCCCCCCC [PHOSPHATIDYLCHOLINE]	Non-toxic	-4.4%	0.17 mol%	-8.8%	5.5 mol%	0.34 mol%	inactive	inactive	-2.5%	5.9 mol%	inactive	Non-toxic	-11.8%	12.71 mol%	39.28 mol%	1.88 mol%	6.98 mol%	31.79 mol%	7.3 mol%	37.48 mol%	Activity [14]: inactive; Activity [33]: 1.95 mol%; Activity [34]: 13.31 mol%; Activity [35]: 35.14 mol%; Activity [23]: inactive
CCCCCCCCCCCCCCSCC(=O)OC[C@@H](O)COP(=O)([O-])OCC[N+](C)(C)C	Non-toxic	-19.3%	0.76 mol%	-9.6%	7.99 mol%	0.91 mol%	–	–	-16.3%	19.51 mol%	inactive	Non-toxic	-34.6%	13.96 mol%	33.15 mol%	2.21 mol%	7.68 mol%	23.57 mol%	7.56 mol%	37.12 mol%	Activity (Homo sapiens [36]): Dose-dependent effect; Activity [33]: 1.97 mol%; Activity [34]: 13.2 mol%; Activity [35]: 30.15 mol%
CCCCCCC#CCCCCCCSCC(=O)O	Non-toxic	-21.3%	–	-11.6%	0.06 mol%	–	Active	Active	2.2%	0.32 mol%	inactive	Non-toxic	0.7%	13.93 mol%	32.32 mol%	1.32 mol%	8.41 mol%	36.3 mol%	7.09 mol%	36.3 mol%	Activity [37]: 11.34 mol%; fold change (FC) [14]: 35; Activity [33]: 0.87 mol%; Activity [34]: 11.63 mol%; Activity [35]: 38.85 mol%; Activity [38]: 3.01 mol%; fold change (FC) [23]: < 10
CCCCCCCCCCCCCCSCC(=O)OC[C@@H](O)CO	Non-toxic	-19.4%	0.49 mol%	-6.4%	7.17 mol%	0.91 mol%	Active	Active	-18.5%	20.04 mol%	inactive	Non-toxic	-38.1%	14.15 mol%	33.11 mol%	1.81 mol%	8.42 mol%	22.3 mol%	8.21 mol%	38.46 mol%	Activity (Homo sapiens [36]): Dose-dependent effect; Activity [14]: Active; Activity [33]: 1.68 mol%; Activity [34]: 13.63 mol%; Activity [35]: 29.36 mol%; Activity [23]: Active
